Assay results from ChEMBL document CHEMBL4145595, “Discovery of MK-8282 as a Potent G-Protein-Coupled Receptor 119 Agonist for the Treatment of Type 2 Diabetes” (ACS Med Chem Lett, 2018).
The source made the active and inactive calls. No cut-off for these calls is given here.

Legend:
[1] = target: T1, Glucose-dependent insulinotropic receptor (Mus musculus) (UniProt Q7TQP3); test: (§1) Agonist activity at mouse GPR119 assessed as increase in cAMP level; assay type: functional
T1 sequence (whole entry): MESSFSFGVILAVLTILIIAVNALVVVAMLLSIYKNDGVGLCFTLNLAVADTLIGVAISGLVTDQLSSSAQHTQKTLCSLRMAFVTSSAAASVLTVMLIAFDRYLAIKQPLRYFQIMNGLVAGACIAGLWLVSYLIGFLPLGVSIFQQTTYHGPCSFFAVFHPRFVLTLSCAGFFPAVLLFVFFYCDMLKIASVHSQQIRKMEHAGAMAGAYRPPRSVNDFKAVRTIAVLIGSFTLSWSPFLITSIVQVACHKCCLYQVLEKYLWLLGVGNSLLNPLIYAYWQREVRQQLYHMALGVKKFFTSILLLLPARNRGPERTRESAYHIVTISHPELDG

[2] = target: T2, Glucose-dependent insulinotropic receptor (Mus musculus, UniProt Q7TQP3); test: as §1; assay type: functional
T2 sequence (Q7TQP3 whole entry): T1 sequence (whole entry)

Rattus norvegicus [3] = test: Antidiabetic activity in Sprague-Dawley rat assessed as reduction in glucose excursion at 3 mg/kg, po pretreated followed by glucose challenge measured after 10 to 30 mins by OGTT; assay type: functional, organism-based
In short: (§2)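 Sprague-Dawley rats underwent an oral glucose tolerance test with glucose excursion measured. Sitagliptin was dosed at 1 mpk and agonist at 3 mpk, alone or co-administered.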

Mus musculus [4] = test: Antidiabetic activity in C57Bl/6NCrl mouse assessed as reduction in glucose excursion at 0.03 mg/kg, po administered via gavage pretreated for 30 mins followed by glucose-challenge measured 60 mins post dose by OGTT relative to control; assay type: functional; set-up: scale not given: the % may be the effect or the level left
In short: (§3)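 Lean C57Bl/6 mice got oral vehicle or drug 30 min before the glucose challenge. Blood glucose was monitored for 60 min after oral administration and expressed as area under the curve (glucose excursion). Doses ranged from 0.03 to 30 mpk.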

Mus musculus [5] = test: Antidiabetic activity in lepr db/db mouse assessed as reduction in glucose excursion at 10 mg/kg, po by OGTT; assay type: functional, organism-based
[6] = Plasma clearance in dog at 1 mg/kg, iv or 10 mg/kg, po
Mus musculus [7] = test: Antidiabetic activity in C57Bl/6NCrl mouse assessed as reduction in glucose excursion at 0.3 mg/kg, po administered via gavage pretreated for 30 mins followed by glucose-challenge measured 60 mins post dose by OGTT relative to control; assay type: functional; set-up: scale not given: the % may be the effect or the level left; in short: as §3
Rattus norvegicus [8] = test: AUC in rat at 30 mg/kg, po; details: in vivo
[9] = Volume of distribution at steady state in rat at 1 mg/kg, iv or 30 mg/kg, po; details: in vivo, read-out: Vdss
Rattus norvegicus [10] = test: Oral bioavailability in rat at 30 mg/kg; details: in vivo
Rattus norvegicus [11] = test: Antidiabetic activity in Sprague-Dawley rat assessed as reduction in glucose excursion at 3 mg/kg, po pretreated followed by glucose challenge measured after 10 to 30 mins in presence of sitagliptin by OGTT; assay type: functional, organism-based; in short: as §2
Mus musculus [12] = test: Antidiabetic activity in C57Bl/6NCrl mouse assessed as reduction in glucose excursion administered via oral gavage pretreated for 30 mins followed by glucose-challenge measured 60 mins post dose by OGTT; assay type: functional, organism-based; in short: as §3
Mus musculus [13] = test: Antidiabetic activity in C57Bl/6NCrl mouse assessed as increase in plasma GLP1 (7 to 36) amide levels at 1 mg/kg, po administered via gavage pretreated followed by glucose-challenge measured after 10 mins in presence of sitagliptin; assay type: functional, organism-based
Mus musculus [14] = test: Antidiabetic activity in C57Bl/6NCrl mouse assessed as maximum plasma concentration required for reduction in glucose excursion at 0.3 mg/kg, po administered via gavage pretreated for 30 mins followed by glucose-challenge measured 60 mins post dose by OGTT; assay type: functional, organism-based; set-up: dose 0.3 mg/kg
In short: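 Lean C57Bl/6 mice were dosed orally 30 min before the glucose challenge (oGTT, glucose followed for 60 min). Plasma Cmax was taken at t = 1 h after the 0.3 mPk dose.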

[15] = Half life in monkey at 1 mg/kg, iv or 3 mg/kg, po; assay type: ADME, organism-based, Macaca mulatta; details: rhesus monkey, in vivo
In short: (§4)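 Monkey PK used 1 mpk IV and 3 mpk PO. Readouts were plasma clearance (mL/min/kg), Vdss (L/kg), t½ (h), oral AUC (µM·h) and bioavailability F (%).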

[16] = target: T3, Glucose-dependent insulinotropic receptor (Homo sapiens, UniProt Q8TDV5); test: (§5) Agonist activity at human GPR119 expressed in HEK293 cells assessed as increase in cAMP level after 30 mins by LANCE assay; assay type: functional, cell-based
T3 sequence (Q8TDV5 whole entry): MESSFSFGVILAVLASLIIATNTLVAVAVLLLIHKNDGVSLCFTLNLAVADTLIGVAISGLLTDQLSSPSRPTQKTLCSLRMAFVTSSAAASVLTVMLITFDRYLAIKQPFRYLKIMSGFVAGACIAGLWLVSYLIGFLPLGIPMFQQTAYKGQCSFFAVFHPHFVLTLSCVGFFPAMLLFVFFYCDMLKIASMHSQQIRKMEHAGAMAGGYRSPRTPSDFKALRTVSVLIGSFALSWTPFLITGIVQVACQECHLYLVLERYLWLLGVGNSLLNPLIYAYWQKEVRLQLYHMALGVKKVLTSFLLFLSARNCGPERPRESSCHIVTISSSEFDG

[17] = target: T4, Glucose-dependent insulinotropic receptor (Homo sapiens) (UniProt Q8TDV5); test: as §5; assay type: functional, cell-based
T4 sequence (whole entry): T3 sequence (Q8TDV5 whole entry)

Mus musculus [18] = test: Antidiabetic activity in diet-induced obese mouse assessed as reduction in glucose excursion at 1 to 3 mg/kg, po by OGTT; assay type: functional, organism-based
[19] = Volume of distribution at steady state in monkey at 1 mg/kg, iv or 3 mg/kg, po; assay type: ADME, organism-based, Macaca mulatta; details: rhesus monkey, in vivo, read-out: Vdss; in short: as §4
Mus musculus [20] = test: Antidiabetic activity in C57Bl/6NCrl mouse assessed as reduction in glucose excursion at 1 to 30 mg/kg, po administered via gavage pretreated for 30 mins followed by glucose-challenge measured 60 mins post dose by OGTT relative to control; assay type: functional; set-up: scale not given: the % may be the effect or the level left; in short: as §3
Mus musculus [21] = test: Antidiabetic activity in C57Bl/6NCrl mouse assessed as reduction in glucose excursion at 0.1 mg/kg, po administered via gavage pretreated for 30 mins followed by glucose-challenge measured 60 mins post dose by OGTT relative to control; assay type: functional; set-up: scale not given: the % may be the effect or the level left; in short: as §3
[22] = Volume of distribution at steady state in dog at 1 mg/kg, iv or 10 mg/kg, po; details: in vivo, read-out: Vdss
[23] = AUC in monkey at 3 mg/kg, po; assay type: ADME, organism-based, Macaca mulatta; details: rhesus monkey, in vivo; in short: as §4
[24] = AUC in dog at 10 mg/kg, po; details: in vivo
Mus musculus [25] = test: Glucose lowering effect in po dosed GPR119 deficient mouse assessed as reduction in glucose level by OGTT; assay type: functional, organism-based
[26] = Half life in dog at 1 mg/kg, iv or 10 mg/kg, po; details: in vivo
Mus musculus [27] = test: Glucose lowering effect in C57Bl/6NCrl mouse assessed as reduction in glucose level at 3 mg/kg, po administered via gavage pretreated for 30 mins followed by glucose-challenge measured after 20 mins by OGTT relative to control; assay type: functional; set-up: scale not given: the % may be the effect or the level left
In short: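 Overnight-fasted mice got compound or vehicle orally at 3 to 10 mg/kg. Glucose (3 g/kg po) was given 30 min post-dose. Blood glucose was read by hand-held glucometer before dosing, before glucose and 20 min after glucose. Glucose lowering (%) = [(1 − 20 min glucose of treated / 20 min glucose of vehicle) × 100].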

[28] = Oral bioavailability in monkey at 3 mg/kg; assay type: ADME, organism-based, Macaca mulatta; details: rhesus monkey, in vivo; in short: as §4
Mus musculus [29] = test: Antidiabetic activity in C57Bl/6NCrl mouse assessed as increase in plasma GLP1 (7 to 36) amide levels at 1 mg/kg, po administered via gavage pretreated followed by glucose-challenge measured after 10 mins; assay type: functional, organism-based
Mus musculus [30] = test: Antidiabetic activity in C57Bl/6NCrl mouse assessed as reduction in glucose excursion at 1 mg/kg, po administered via gavage pretreated for 30 mins followed by glucose-challenge measured 60 mins post dose by OGTT relative to control; assay type: functional; set-up: scale not given: the % may be the effect or the level left; in short: as §3
[31] = Protein binding in rat assessed as unbound fraction at 10 uM; assay type: ADME, cell-free; details: plasma
[32] = Half life in rat at 1 mg/kg, iv or 30 mg/kg, po; details: in vivo
[33] = Plasma clearance in monkey at 1 mg/kg, iv or 3 mg/kg, po; assay type: ADME, organism-based, Macaca mulatta; details: rhesus monkey; in short: as §4

- %max [1]: 99%
- EC50 [2]: 58 nM
- clearance [6]: 0.77 mL/min/kg
- AUC (Rattus norvegicus [8]): 63 µM·h
- Vd [9]: 5.8 L/kg
- F (Rattus norvegicus [10]): 35%
- half-life [15]: 720 min
- EC50 [16]: 10 nM
- %max [17]: 92%
- Vd [19]: 2.6 L/kg
- Vd [22]: 4.4 L/kg
- AUC [23]: 13 µM·h
- AUC [24]: 131 µM·h
- half-life [26]: 2.92 days
- bioavailability [28]: 38%
- Fu [31]: 1%
- half-life [32]: 528 min
- clearance [33]: 3.1 mL/min/kg
Structure (SMILES): CC1(OC(=O)N2C[C@H]3COC[C@@H](C2)[C@@H]3Oc2ncnc(Nc3ccc(C#N)cc3Cl)c2F)CC1
- Activity (Rattus norvegicus [3]): Active
- Activity (Mus musculus [4]): 21%
- Activity (Mus musculus [5]): Active
- Activity (Mus musculus [7]): 46%
- Activity (Rattus norvegicus [11]): Active
- Activity (Mus musculus [12]): Dose-dependent effect
- Activity (Mus musculus [13]): Active
- Cmax (Mus musculus [14]): 60 nM
- Activity (Mus musculus [18]): Active
- Activity (Mus musculus [20]): 50%
- Activity (Mus musculus [21]): 23%
- Activity (Mus musculus [25]): inactive
- Activity (Mus musculus [27]): 29%
- Activity (Mus musculus [29]): Active
- Activity (Mus musculus [30]): 49%
